Reference: ChEMBL document CHEMBL2040765, “Synthesis and anticancer activity of a series of norcantharidin analogues” (2012)

Columns and labels:
Type in all cases: functional
MCF7 [1] = test: Growth inhibition of human MCF7 cells after 72 hrs y MTT assay; settings: MCF7, 72 h
Outline: (§1)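 Cells kept in DMEM with 10% FBS, 10 mM sodium bicarbonate, penicillin, streptomycin and 4 mM glutamine at 37 °C under 5% CO2. Log-phase cells were plated in duplicate at 2500–4000 cells/well. After 24 h, compound in medium was added; analogue stocks were 40 mM in DMSO. Growth was read after 72 h by MTT absorbance at 540 nm in dose-response testing.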

DU-145 [2] = test: Growth inhibition of human DU145 cells after 72 hrs y MTT assay; settings: DU-145, 72 h; outline: as §1
SW480 [3] = test: Growth inhibition of human SW480 cells after 72 hrs y MTT assay; settings: SW480, 72 h; outline: as §1
A-431 [4] = test: Growth inhibition of human A431 cells after 72 hrs y MTT assay; settings: A-431, 72 h; outline: as §1
[5] = Growth inhibition of human SJ-G2 cells after 72 hrs y MTT assay; settings: SJ-G2, 72 h; outline: as §1
HT-29 [6] = test: Growth inhibition of human HT-29 cells after 72 hrs y MTT assay; settings: HT-29, 72 h; outline: as §1
NCI-H460 [7] = test: Growth inhibition of human H460 cells after 72 hrs y MTT assay; settings: NCI-H460, 72 h; outline: as §1
[8] = Growth inhibition of human BE(2)-C cells after 72 hrs y MTT assay; outline: as §1
A2780 [9] = test: Growth inhibition of human A2780 cells after 72 hrs y MTT assay; settings: A2780, 72 h; outline: as §1
MCF7 [10] = test: Growth inhibition of human MCF7 cells at 100 uM after 72 hrs y MTT assay; settings: for inhibition of growth at 100 µM: Homo sapiens, MCF7, 72 h, read-out: GI
Outline: (§2)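 Log-phase cells in supplemented DMEM (10% FBS, 4 mM glutamine, antibiotics; 37 °C, 5% CO2) were plated in duplicate at 2500–4000 cells/well. Compound was added 24 h later at a fixed 100 µM, from 40 mM DMSO stocks. After 72 h, MTT absorbance was read at 540 nm and expressed as percent growth inhibition; 100% means total inhibition.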

A-431 [11] = test: Growth inhibition of human A431 cells at 100 uM after 72 hrs y MTT assay; settings: for inhibition of growth at 100 µM: Homo sapiens, A-431, 72 h, read-out: GI; outline: as §2
DU-145 [12] = test: Growth inhibition of human DU145 cells at 100 uM after 72 hrs y MTT assay; settings: for inhibition of growth at 100 µM: Homo sapiens, DU-145, 72 h, read-out: GI; outline: as §2
A2780 [13] = test: Growth inhibition of human A2780 cells at 100 uM after 72 hrs y MTT assay; outline: as §2
HT-29 [14] = test: Growth inhibition of human HT-29 cells at 100 uM after 72 hrs y MTT assay; settings: for inhibition of growth at 100 µM: Homo sapiens, HT-29, 72 h, read-out: GI; outline: as §2
[15] = Growth inhibition of human BE(2)-C cells at 100 uM after 72 hrs y MTT assay; settings: Homo sapiens, BE(2)-C, 72 h; read-out: GI; outline: as §2
SW480 [16] = test: Growth inhibition of human SW480 cells at 100 uM after 72 hrs y MTT assay; settings: for inhibition of growth at 100 µM: Homo sapiens, SW480, 72 h, read-out: GI; outline: as §2
NCI-H460 [17] = test: Growth inhibition of human H460 cells at 100 uM after 72 hrs y MTT assay; settings: for inhibition of growth at 100 µM: Homo sapiens, NCI-H460, 72 h, read-out: GI; outline: as §2
[18] = Growth inhibition of human SJ-G2 cells at 100 uM after 72 hrs y MTT assay; settings: for inhibition of growth at 100 µM: Homo sapiens, SJ-G2, 72 h, read-out: GI; outline: as §2

Row | SMILES | GI50 (MCF7 [1]) [µM] | GI50 (DU-145 [2]) [µM] | GI50 (SW480 [3]) [µM] | GI50 (A-431 [4]) [µM] | GI50 [5] [µM] | GI50 (HT-29 [6]) [µM] | GI50 (NCI-H460 [7]) [µM] | GI50 [8] [µM] | GI50 (A2780 [9]) [µM] | other results
1 | O=C1O[C@H](O)[C@@H]2[C@H]1[C@H]1CC[C@@H]2O1 | > 100 | > 100 | > 100 | > 100 | 15 | 14 | > 100 | 28 | > 100 | 
2 | C=CCO[C@H]1OC(=O)[C@H]2[C@@H]1[C@@H]1CC[C@H]2O1 | > 100 | > 100 |  | > 100 |  |  | > 100 |  |  | 
3 | C=CCO[C@@H]1OC(=O)[C@H]2[C@@H]1[C@@H]1CC[C@H]2O1 | > 100 | > 100 | > 100 | > 100 |  |  | > 100 | > 100 | > 100 | 
4 | C/C=C/CO[C@H]1OC(=O)[C@H]2[C@@H]1[C@@H]1CC[C@H]2O1 | 77 | > 100 | 93 | > 100 | 55 | 42 | > 100 | 84 | 57 | 
5 | C/C=C/CO[C@@H]1OC(=O)[C@H]2[C@@H]1[C@@H]1CC[C@H]2O1 | > 100 | > 100 | > 100 | > 100 | 35 | 31 | > 100 | 63 | > 100 | 
6 | C#CCCCCO[C@H]1OC(=O)[C@H]2[C@@H]1[C@@H]1CC[C@H]2O1 | > 100 | > 100 | > 100 | > 100 | 55 | 51 | > 100 | > 100 | > 100 | 
7 | CCO[C@H]1OC(=O)[C@H]2[C@@H]1[C@@H]1CC[C@H]2O1 | > 100 | > 100 | > 100 | > 100 | 49 | 77 | > 100 | > 100 | > 100 | 
8 | CCCCCO[C@H]1OC(=O)[C@H]2[C@@H]1[C@@H]1CC[C@H]2O1 | 27 | > 100 | 39 | 68 | 37 | 32 | > 100 | 38 | 20 | 
9 | CCCCCCO[C@@H]1OC(=O)[C@H]2[C@@H]1[C@@H]1CC[C@H]2O1 | > 100 | > 100 | > 100 | > 100 |  |  | > 100 | > 100 | > 100 | 
10 | CCCCCCCCO[C@H]1OC(=O)[C@H]2[C@@H]1[C@@H]1CC[C@H]2O1 | 36 | 86 | 49 | 72 | 45 | 40 | > 100 | 51 | 28 | 
11 | CC(C)O[C@H]1OC(=O)[C@H]2[C@@H]1[C@@H]1CC[C@H]2O1 | > 100 | > 100 | 94 | > 100 | 21 | 19 | > 100 | 44 | > 100 | 
12 | CC(C)(C)O[C@H]1OC(=O)[C@H]2[C@@H]1[C@@H]1CC[C@H]2O1 | > 100 | > 100 | > 100 | > 100 | 48 | 52 | > 100 | > 100 | > 100 | 
13 | O=C1O[C@H](OC2CCCCC2)[C@@H]2[C@H]1[C@H]1CC[C@@H]2O1 | > 100 | > 100 | > 100 | > 100 | 41 | 45 | > 100 | > 100 | > 100 | 
14 | CC1OC1CO[C@@H]1OC(=O)[C@H]2[C@@H]1[C@@H]1CC[C@H]2O1 (stereo partly specified) |  |  |  |  |  |  |  |  |  | inhibition of growth at 100 µM (MCF7 [10]): 27%; inhibition of growth at 100 µM (A-431 [11]): 18%; inhibition of growth at 100 µM (DU-145 [12]): 17%; inhibition of growth at 100 µM (A2780 [13]; Homo sapiens, A2780, 72 h, read-out: GI): 26%; inhibition of growth at 100 µM (HT-29 [14]): 70%; inhibition of growth at 100 µM [15]: 23%; inhibition of growth at 100 µM (SW480 [16]): 17%; inhibition of growth at 100 µM (NCI-H460 [17]): 9%; inhibition of growth at 100 µM [18]: 80%
15 | CCOP(=O)(OCC)OCCCO[C@H]1OC(=O)[C@H]2[C@@H]1[C@@H]1CC[C@H]2O1 | 20 | 84 | 9 | 87 | 43 | 17 | > 100 | 9 | 22 | 
16 | O=C1O[C@H](OCCCOP(=O)(Oc2ccccc2)Oc2ccccc2)[C@@H]2[C@H]1[C@H]1CC[C@@H]2O1 | > 100 | > 100 | > 100 | > 100 | 40 | 40 | > 100 | > 100 | > 100 | 
17 | O=C1O[C@H](OCCCOP(=O)(OCC(Cl)(Cl)Cl)OCC(Cl)(Cl)Cl)[C@@H]2[C@H]1[C@H]1CC[C@@H]2O1 | 89 | > 100 | > 100 | > 100 | 41 | 37 | > 100 | > 100 | 81 | 
18 | O=C1O[C@H](OCCCOP(=O)(O)O)[C@@H]2[C@H]1[C@H]1CC[C@@H]2O1 | 45 | 65 | 65 | 52 | 57 | 42 |  | 67 | 33 | 
19 | CCCCOC1OC(=O)[C@H]2[C@@H]1[C@@H]1CC[C@H]2O1 (single isomer, unassigned) | > 100 | > 100 | > 100 | > 100 | 32 | 50 | > 100 | 93 | > 100 | 
20 | O=C1O[C@H](OCC2CO2)[C@@H]2[C@H]1[C@H]1CC[C@@H]2O1 (stereo in doubt; 19) |  |  |  |  |  |  |  |  |  | growth inhibition (GI) (MCF7 [10]): 37%; inhibition of growth at 100 µM (A-431 [11]): 35%; inhibition of growth at 100 µM (DU-145 [12]): 33%; growth inhibition (GI) (A2780 [13]): 46%; growth inhibition (GI) (HT-29 [14]): 69%; growth inhibition (GI) (SW480 [16]): 32%; inhibition of growth at 100 µM (NCI-H460 [17]): 11%; growth inhibition (GI) [18]: 75%
21 | O=C1O[C@@H](OCC2CO2)[C@@H]2[C@H]1[C@H]1CC[C@@H]2O1 (stereo in doubt; 22) |  |  |  |  |  |  |  |  |  | inhibition of growth at 100 µM (MCF7 [10]): 40%; growth inhibition (GI) (A-431 [11]): 28%; growth inhibition (GI) (DU-145 [12]): 30%; inhibition of growth at 100 µM (HT-29 [14]): 74%; inhibition of growth at 100 µM [15]: 38%; inhibition of growth at 100 µM (SW480 [16]): 28%; growth inhibition (GI) (NCI-H460 [17]): 14%; inhibition of growth at 100 µM [18]: 76%
22 | O=C1OC(=O)C2C3CCC(O3)C12 (stereo unspecified) [DEMETHYL-CANTHARIDIN] | 34 | 90 | 41 | 72 | 23 | 23 | > 100 | 36 | 27 | 
